In ChEMBL document CHEMBL1811918, “Sesquiterpene and norsesquiterpene derivatives from Sanicula lamelligera and their biological evaluation” (J Nat Prod, 2011):
Residues, ends and D or L forms follow the SMILES beside them. *: point of attachment. Cbz = O=C(OCc1ccccc1)*

How the values were obtained:
[1] = Cytotoxicity against human C8166 cells after 3 days by MTT assay; format: cell-based
Procedure, shortened: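 C8166 cells were seeded in triplicate with or without a concentration series and held at 37 C for 3 days, with compound-free wells as negative control. Viable cells were quantified by MTT absorbance at 595/630 nm. CC50, the 50% reduction in viable cells, was taken from the dose–response curve.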

[2] = Therapeutic index, ratio of CC50 for human C8166 cells to EC50 for Human immunodeficiency virus 1 3B infected in human C8166 cells; format: cell-based; settings: read-out: Ratio CC50/EC50
Procedure, shortened: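 Ratio of CC50 (MTT viability of uninfected C8166 cells, 3 days, 37 C) to EC50 (syncytium counts in HIV-1 IIIB-infected C8166 cells, 3 days, 37 C).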

RAW264.7 = experiment: Antiinflammatory against mouse RAW264.7 cells assessed as inhibition of LPS-induced nitric oxide production; format: functional, cell-based
Procedure, shortened: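 Nitric oxide production was measured in LPS-stimulated RAW 264.7 macrophages, with DMSO wells as negative control and MG-132 as positive control. IC50 was derived.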

HL-60 = experiment: Cytostatic activity against human HL60 cells after […] by MTT assay; format: functional, cell-based
Procedure, shortened: (§1)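 MTT viability in human tumor lines exposed to a concentration series for 48 h. Adherent cells were allowed to attach for 12 h before dosing. Suspension cells were seeded immediately before dosing at (1–2) × 10^5 cells/mL. DMSO wells served as negative control and DDP (cisplatin) as positive control. IC50 was calculated from viability.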

SMMC-7721 = experiment: Cytostatic activity against human SMMC7721 cells after […] by MTT assay; format: functional, cell-based; procedure, shortened: as §1
A549 = experiment: Cytostatic activity against human A549 cells after […] by MTT assay; format: functional, cell-based; procedure, shortened: as §1
MCF7 = experiment: Cytostatic activity against human MCF7 cells after […] by MTT assay; format: functional, cell-based; procedure, shortened: as §1
SW480 = experiment: Cytostatic activity against human SW480 cells after […] by MTT assay; format: functional, cell-based; procedure, shortened: as §1
[3] = test system: Human immunodeficiency virus 1; experiment: Antiviral activity against Human immunodeficiency virus 1 3B infected in human C8166 cells assessed as numbers of syncytia after 3 days by syncytium counting; settings: C8166, 72 h
[4] = test system: Human immunodeficiency virus 1; experiment: Antiviral activity against Human immunodeficiency virus 1 3B infected in human C8166 cells assessed as numbers of syncytia after 3 days by MTT assay; format: functional, organism-based; settings: C8166, 72 h
Procedure, shortened: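 Compounds at various concentrations were added to C8166 cells (8 × 10^5/mL) infected with HIV-1 IIIB and incubated at 37 C for 3 days. The cytopathic effect was scored by counting syncytia, with AZT as positive control. EC50 came from the percentage of syncytial cells relative to the infected untreated control.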

Structure (SMILES) | CC50 at 72 h [1] [µM] | selectivity ratio [2] | IC50 (RAW264.7) [µM] | IC50 (HL-60) [µM] | IC50 (SMMC-7721) [µM] | IC50 (A549) [µM] | IC50 (MCF7) [µM] | IC50 (SW480) [µM] | EC50 [3] [µM] | EC50 [4] [µM]
C=C1CC[C@H]2[C@@H]([C@@H]3[C@@H]1CC[C@@]3(C)O)C2(C)C | 170 | 1.6 | > 64.4 | > 64.4 | > 64.4 | > 64.4 | > 64.4 | > 64.4 | 104 | 
C=C1CC[C@H](O)[C@@]2(C)CC[C@@H]([C@@H](O)C(C)C)[C@H]12 | 398 | 2.4 | > 64.4 | > 64.4 | > 64.4 | > 64.4 | > 64.4 | > 64.4 | 167 | 
CC(=O)CC[C@@H](C(C)C)[C@@H]1[C@H]2CCC(=O)[C@H]21 [SANICULAMOID D] | > 450 | > 2.3 | > 64.4 | > 64.4 | > 64.4 | > 64.4 | > 64.4 | > 64.4 | 196 | 
C[C@H](/C=C/[C@]12O[C@@]1(C)C[C@@H](O)CC2(C)C)O[C@@H]1O[C@H](CO)[C@@H](O)[C@H](O)[C@H]1O [PHLOMUROSIDE] | > 258 |  | > 64.4 | > 64.4 | > 64.4 | > 64.4 | > 64.4 | > 64.4 | > 258 | 
C=C1CC[C@@H](O)[C@]2(C)CC[C@@](O)(C(C)C)C[C@@H]12 | > 420 |  | > 64.4 | > 64.4 | > 64.4 | > 64.4 | > 64.4 | > 64.4 | > 420 | 
C=C1CC[C@@H](O)[C@@]2(C)CC[C@H](C(C)C)[C@@H](O)[C@H]12 | 68.1 | 2.1 | 28.1 | 31.1 | 32.4 | 41.6 | 35.3 | 37 | 31.9 | 
C=C1CC[C@@H](O)[C@]2(C)CC[C@H](CC(C)(C)O)[C@@H]12 | > 420 |  | > 64.4 | > 64.4 | > 64.4 | > 64.4 | > 64.4 | > 64.4 | > 420 | 
CC(C)[C@H]1CC[C@@]2(C)[C@@H]1[C@@H]1O[C@]1(CO)CC[C@@H]2O [SANICULAMOID B] | 358 | 2.9 | > 64.4 | > 64.4 | > 64.4 | > 64.4 | > 64.4 | > 64.4 | 126 | 
CC(C)C1=C[C@@H]2[C@H](CC[C@@]2(C)O)[C@@](C)(O)CC1 [GUAIANEDIOL] | > 420 |  | > 64.4 | > 64.4 | > 64.4 | > 64.4 | > 64.4 | > 64.4 | > 420 | 
C=C(C)[C@@H]1CC[C@@]2(C)[C@H](O)CC[C@@](C)(O)[C@@H]2C1 [CYPERUSOL C] | > 420 | > 2.8 | > 64.4 | > 64.4 | > 64.4 | > 64.4 | > 64.4 | > 64.4 | 150 | 
CC(=O)C=C=C1C(C)(C)C[C@H](O)C[C@@]1(C)O[C@@H]1O[C@H](CO)[C@@H](O)[C@H](O)[C@H]1O [CITROSIDE B] | > 259 |  | > 64.4 | > 64.4 | > 64.4 | > 64.4 | > 64.4 | > 64.4 | > 259 | 
CC(=O)/C=C/[C@@]1(O)C(C)=CC(=O)CC1(C)C | > 450 |  | > 64.4 | > 64.4 | > 64.4 | > 64.4 | > 64.4 | > 64.4 | > 450 | 
CC(C)(O)[C@H]1C[C@H]2[C@H](CC[C@@]2(C)O)[C@](C)(O)C[C@@H]1O [SANICULAMOID C] | > 368 |  | > 64.4 | > 64.4 | > 64.4 | > 64.4 | > 64.4 | > 64.4 | > 368 | 
CC(C)[C@H]1CC[C@@]2(C)[C@@H]1[C@H]1O[C@@H]2CC[C@@H]1C(=O)O [SANICULAMOID A1] | 195 | 1.2 | > 64.4 | > 64.4 | > 64.4 | > 64.4 | > 64.4 | > 64.4 | 162 | 
CC(C)C[C@@H](C=O)NC(=O)[C@H](CC(C)C)NC(=O)[C@H](CC(C)C)NC(=O)OCc1ccccc1 [MG-132] (Cbz-Leu-Leu-Leu-aldehyde) |  |  | 0.439 |  |  |  |  |  |  | 
Cc1cn([C@H]2C[C@H](N=[N+]=[N-])[C@@H](CO)O2)c(=O)[nH]c1=O [ZIDOVUDINE] | 4070 | 214000 |  |  |  |  |  |  |  | 0.0045
